Columns and labels:
Type in all cases: functional, cell-based
[1] = Antiproliferative activity against human MDA-MB-435S cells after 72 hrs by MTT assay
Outline: (§1)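 Cells seeded at 8000 per well in 96-well plates, exposed to compound for 72 h. MTT added at 0.5 mg/mL final and incubated 4 h. Formazan dissolved in DMSO, absorbance read at 570 nm. IC50 is the concentration giving 50% reduction in cell growth, reported as the mean of three repeated experiments.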

MCF7 = assay: Antiproliferative activity against human MCF7 cells after 72 hrs by MTT assay; conditions: MCF7, 72 h; outline: as §1
HEp-2 = assay: Antiproliferative activity against human Hep2 cells after 72 hrs by MTT assay; conditions: HEp-2, 72 h; outline: as §1
[2] = Antiproliferative activity against human LM7 cells after 72 hrs by MTT assay; conditions: LM7, 72 h; outline: as §1
HeLa = assay: Antiproliferative activity against human HeLa cells after 72 hrs by MTT assay; outline: as §1
SW480 = assay: Antiproliferative activity against human SW480 cells after 72 hrs by MTT assay; conditions: SW480, 72 h; outline: as §1

Row | SMILES | IC50 [1] [µM] | IC50 (MCF7) [µM] | IC50 (HEp-2) [µM] | IC50 [2] [µM] | IC50 (HeLa) [µM] | IC50 (SW480) [µM]
1 | COc1ccc2c(=O)c(CSC(=S)N3CCCC3)coc2c1 | 1.8 | 34.1 | 3.1 | 6 | 12.1 | 4.8
2 | CC(C)N(C(=S)SCc1coc2ccc(Cl)cc2c1=O)C(C)C | > 25 |  | 4.2 | > 25 | > 25 | > 25
3 | O=c1cc(CSC(=S)N2CCCCC2)oc2ccc(Cl)cc12 | 3 | > 25 | 1.6 | 13.8 | > 25 | 2.5
4 | O=c1c(Cl)c(CSC(=S)N2CCOCC2)oc2ccccc12 | 4.1 | 11.1 | 9 | 19.2 | 4.5 | 1.8
5 | Cc1ccc2occ(CSC(=S)N3CCOCC3)c(=O)c2c1 | 5.5 | 20.7 | 4 | 14.3 | 6.1 | 3.8
6 | O=c1c(CSC(=S)N2CCN(c3ccccc3)CC2)coc2ccccc12 | 9.7 | > 30 | 16.7 | 2.9 | 7.1 | 5.2
7 | O=c1c(CSC(=S)N2CCN(C(c3ccc(F)cc3)c3ccc(F)cc3)CC2)coc2ccccc12 | > 40 | > 30 | 9.6 | > 25 | > 25 | > 40
8 | COc1ccc2c(=O)c(CSC(=S)N3CCOCC3)coc2c1 | > 40 | 11.8 | 4.8 | > 40 | 9.5 | 7.1
9 | CCOC(=O)c1cc(=O)c2cc(CSC(=S)N(C)c3ccccc3)ccc2o1 | 13.5 | > 25 |  | > 25 | 18.1 | > 25
10 | O=c1cc(CSC(=S)N2CCOCC2)oc2ccc(Cl)cc12 | > 25 | > 25 | 20.6 | > 25 | 33.3 | > 25
11 | O=c1cc(CSC(=S)N2CCCCC2)oc2ccccc12 | > 25 | > 25 | 12 | > 25 | > 25 | 13.7
12 | CCOC(=O)c1cc(=O)c2cc(CSC(=S)N3CCOCC3)ccc2o1 | > 25 | > 25 | > 25 | > 25 | > 25 | > 25
13 | CCOC(=O)c1cc(=O)c2cc(CSC(=S)N3CCCCC3)ccc2o1 | 2.9 | 21.9 | 3.4 | 16.9 | 5.8 | > 25
14 | O=c1cc(CSC(=S)N2CCOCC2)oc2ccccc12 | 22.2 | 21 | > 25 | 25.2 | 35.6 | 24.4
15 | O=c1cc(CSC(=S)N(CCCl)CCCl)oc2ccccc12 | 3.7 | > 25 | 15.6 | > 25 | > 25 | 25.1
16 | O=c1c(Cl)c(CSC(=S)N2CCCC2)oc2ccccc12 | 1.8 | 2.3 | 0.6 | 1.9 | 0.7 | 1.4
17 | CN1CCN(C(=S)SCc2coc3ccccc3c2=O)CC1 | 2.2 | 22.9 | 2.4 | 17.6 | 5.9 | 
18 | O=c1c(CSC(=S)N2CCCC2)coc2ccccc12 | 3.8 | > 25 | 3.6 | 6 | > 25 | 2.3

Row | SMILES | IC50 [1] [µM] | IC50 (MCF7) [µM] | IC50 (HEp-2) [µM] | IC50 [2] [µM] | IC50 (HeLa) [µM] | IC50 (SW480) [µM]
19 | O=c1c(SC(=S)N2CCCCC2)coc2ccc(Cl)cc12 | 13.3 | > 25 | 12.2 | > 25 | 8.3 | > 25
20 | COc1ccc2c(=O)cc(CSC(=S)N3CCOCC3)oc2c1 | 3.4 | > 25 | 3 | 11 | > 25 | 3.1
21 | O=c1cc(CSC(=S)N2CCN(c3ccccc3)CC2)oc2ccc(Cl)cc12 | 18.6 | > 25 | 15.9 | 15.9 | 25.9 | 21.2
22 | O=c1c(CSC(=S)N2CCCC2)coc2ccc(Cl)cc12 | 6.4 | 0.6 | 2.1 | 2.6 | 1.3 | 7.8
23 | CCN(CC)C(=S)SCc1cc(=O)c2cc(Cl)ccc2o1 | 23.5 | > 25 | 8.8 | 8.8 | 8.7 | > 25
24 | CC(C)N(C(=S)SCc1oc2ccccc2c(=O)c1Cl)C(C)C | 23.6 | > 40 | 20 | > 40 | > 40 | 18.1
25 | O=c1cc(CSC(=S)N2CCCC2)oc2ccccc12 | > 30 | 35.8 | 9.1 | 40 | 23.1 | 23.4
26 | O=c1c(CSC(=S)N2CCOCC2)coc2ccccc12 | 3.9 | 4 | 4.4 | 12 |  | 5.9
27 | O=c1cc(CSC(=S)N2CCCC2)oc2ccc(Cl)cc12 | > 25 | > 25 | > 40 | > 25 | > 40 | > 25
28 | COc1ccc2c(=O)c(CSC(=S)N3CCCCC3)coc2c1 | 0.93 | > 40 | 4.3 | 4.7 | 3.5 | 6.7
29 | CCOC(=O)c1cc(=O)c2cc(CSC(=S)N3CCCC3)ccc2o1 | 3.4 | > 25 | 8.9 | 18 | 6.6 | > 25
30 | O=c1c(CSC(=S)N2CCN(Cc3ccccc3)CC2)coc2ccccc12 | 4.4 | 9.6 | 2.9 | 19.1 | 7.9 | 4.5
31 | O=c1c(SC(=S)N2CCCC2)coc2ccccc12 | 1.9 | 12.2 | 7.4 |  | 3.8 | > 25
32 | O=c1c(CSC(=S)N2CCOCC2)coc2ccc(Cl)cc12 | 0.6 | 8.1 | 0.9 | 6.2 | 2 | 6.2
33 | O=c1c(CSC(=S)N2CCCCC2)coc2ccccc12 | 0.47 | 1.7 | 0.39 | 4.6 | 2.3 | 1.2
34 | COc1ccc2c(=O)cc(CSC(=S)N(C(C)C)C(C)C)oc2c1 | 22.1 | > 25 | 7.6 | 19.1 | > 25 | 7.2
35 | CC(C)N(C(=S)SCc1cc(=O)c2ccccc2o1)C(C)C | > 40 | 31.7 | 13.6 | > 25 |  | > 40
36 | O=c1c(SC(=S)N2CCCCC2)coc2ccccc12 | 17.4 |  | 5.8 | 7.8 | 9 | 16.3

Reference: ChEMBL document CHEMBL1153612, “Synthesis and antitumor activity of novel dithiocarbamate substituted chromones” (Eur J Med Chem, 2009)
